Test results taken from ChEMBL document CHEMBL1126067, “Inhibitors of cholesterol biosynthesis. 6. trans-6-[2-(2-N-heteroaryl-3,5-disubstituted- pyrazol-4-yl)ethyl/ethenyl]tetrahydro-4-hydroxy-2H-pyran-2-ones” (J Med Chem, 1992).

Columns and labels:
[1] = target: T1, 3-hydroxy-3-methylglutaryl-coenzyme A reductase (Rattus norvegicus) (UniProt P51639); assay: Tested in vivo for the inhibition of cholesterol biosynthesis in chow-fed rats at 1.0 mg/kg.; type: functional, organism-based; parameters: dose 1 mg/kg
T1 sequence (whole entry): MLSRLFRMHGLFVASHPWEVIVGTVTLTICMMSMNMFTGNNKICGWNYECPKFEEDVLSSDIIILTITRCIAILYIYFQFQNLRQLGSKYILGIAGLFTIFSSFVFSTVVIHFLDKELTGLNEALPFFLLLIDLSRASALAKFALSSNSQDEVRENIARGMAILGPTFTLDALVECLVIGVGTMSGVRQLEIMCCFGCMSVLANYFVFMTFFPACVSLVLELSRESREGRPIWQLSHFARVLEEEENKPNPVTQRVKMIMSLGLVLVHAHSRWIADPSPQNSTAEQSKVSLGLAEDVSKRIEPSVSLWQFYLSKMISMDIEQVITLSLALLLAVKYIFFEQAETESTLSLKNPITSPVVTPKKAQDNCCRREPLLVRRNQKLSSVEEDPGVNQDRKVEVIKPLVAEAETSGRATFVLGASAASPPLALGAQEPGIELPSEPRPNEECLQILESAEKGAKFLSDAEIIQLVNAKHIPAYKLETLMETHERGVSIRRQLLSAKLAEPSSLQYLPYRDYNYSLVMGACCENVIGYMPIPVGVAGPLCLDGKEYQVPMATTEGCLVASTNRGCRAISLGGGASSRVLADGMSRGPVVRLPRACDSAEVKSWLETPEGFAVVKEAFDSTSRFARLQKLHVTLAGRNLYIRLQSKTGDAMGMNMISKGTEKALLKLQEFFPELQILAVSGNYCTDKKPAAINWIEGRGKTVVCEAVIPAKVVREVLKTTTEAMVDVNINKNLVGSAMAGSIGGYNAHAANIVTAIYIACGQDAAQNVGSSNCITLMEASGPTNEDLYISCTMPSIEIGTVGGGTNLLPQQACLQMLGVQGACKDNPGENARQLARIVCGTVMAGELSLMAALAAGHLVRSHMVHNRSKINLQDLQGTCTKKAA
Summary of the method: (§1)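 Acute in vivo cholesterol synthesis (AICS) in normal chow-fed rats. Compounds dosed in DMA/PEG solution, 1.0 mg/kg po unless stated otherwise. Synthesis measured as incorporation of [1-14C]acetate into plasma sterols.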

Rattus norvegicus [2] = assay: The compound was tested in vivo for the inhibition of cholesterol biosynthesis in chow-fed rats.; type: functional; summary of the method: as §1
Rattus norvegicus [3] = assay: The compound in lactone form was tested in vivo for the inhibition of cholesterol biosynthesis in chow-fed rats at 1.0 mg/kg.; type: functional; summary of the method: as §1
Rattus norvegicus [4] = assay: The compound was tested in vivo for the inhibition of cholesterol biosynthesis in chow-fed rats at 1.0 mg/kg; type: functional; summary of the method: as §1
Canis familiaris [5] = assay: Hypocholesterolemic activity in Cholestyramine-primed Beagle dogs at dose of 0.1 mg/kg four weeks after.; type: functional, Canis lupus familiaris
Summary of the method: (§2)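 Beagle dogs pretreated with cholestyramine resin, then given resin plus inhibitor. Plasma cholesterol read after 2 and 4 weeks of drug treatment. Values are mean percent change from pretreatment values within the same group; significance versus untreated controls at p < 0.05.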

Canis familiaris [6] = assay: Hypocholesterolemic activity in Cholestyramine-primed Beagle dogs at dose of 0.1 mg/kg two weeks after.; type: functional, Canis lupus familiaris; summary of the method: as §2
Canis familiaris [7] = assay: Hypocholesterolemic activity in Cholestyramine-primed Beagle dogs at dose of 0.3 mg/kg four weeks after.; type: functional, Canis lupus familiaris; summary of the method: as §2
Canis familiaris [8] = assay: Hypocholesterolemic activity in Cholestyramine-primed Beagle dogs at dose of 0.3 mg/kg two weeks after.; type: functional, Canis lupus familiaris; summary of the method: as §2
Canis familiaris [9] = assay: Hypocholesterolemic activity in Cholestyramine-primed Beagle dogs at dose of 1.0 mg/kg four weeks after.; type: functional, Canis lupus familiaris; summary of the method: as §2
Canis familiaris [10] = assay: Hypocholesterolemic activity in Cholestyramine-primed Beagle dogs at dose of 1.0 mg/kg two weeks after.; type: functional, Canis lupus familiaris; summary of the method: as §2
Rattus norvegicus [11] = assay: The compound was tested in vivo for the inhibition of cholesterol biosynthesis in chow-fed rats at 1.0 mg/kg.; type: functional; summary of the method: as §1
Rattus norvegicus [12] = assay: The compound form was tested in vivo for the inhibition of cholesterol biosynthesis in chow-fed rats at 1.0 mg/kg; not determined; type: functional; summary of the method: as §1

CC(C)c1nn(-c2cnccn2)c(-c2ccc(F)cc2)c1/C=C/[C@@H](O)C[C@@H](O)CC(=O)[O-].[Na+] gave an inhibition [1] of 75% and an Inhibition (Rattus norvegicus [2]) of 91%.

For CC(C)c1nn(-c2ccccn2)c(-c2ccc(F)cc2)c1/C=C/[C@@H](O)C[C@@H](O)CC(=O)O, the inhibition in vivo at 1 mg/kg (Rattus norvegicus [3]) was 85% and the inhibition [1] was 98%.

In the case of CC(C)c1nn(-c2ccccc2)c(-c2ccc(F)cc2)c1CCC1C[C@@H](O)CC(=O)O1 (some centres undefined), the inhibition in vivo at 1 mg/kg (Rattus norvegicus [4]) is reported as 54%.

With CC(C)c1nn(-c2ccc3ccccc3n2)c(-c2ccc(F)cc2)c1/C=C/[C@@H](O)C[C@@H](O)CC(=O)O the inhibition [1] was 69%.

Compound CC(C)c1nn(-c2ccc3ccccc3n2)c(-c2ccc(F)cc2)c1/C=C/[C@@H]1C[C@@H](O)CC(=O)O1 has an inhibition [1] of 75%.

With CC(C)c1nn(-c2ccccc2)c(-c2ccc(F)cc2)c1/C=C/[C@@H](O)C[C@@H](O)CC(=O)O the inhibition [1] was 94%.

Compound CC(C)c1nn(-c2ccccc2)c(-c2ccc(F)cc2)c1CCC(O)C[C@@H](O)CC(=O)O (some centres undefined) has an inhibition [1] of 72%.

CC(C)c1nn(-c2ccccn2)c(-c2ccc(F)cc2)c1CCC(O)C[C@@H](O)CC(=O)O (some centres undefined) showed an inhibition [1] of 68%.

Compound CC(C)c1nn(-c2ccccn2)c(-c2ccc(F)cc2)c1CCC1C[C@@H](O)CC(=O)O1 (some centres undefined) has an inhibition [1] of 58%.

For CC(C)c1nn(-c2nc3ccccc3s2)c(-c2ccc(F)cc2)c1/C=C/[C@@H](O)C[C@@H](O)CC(=O)O, the inhibition [1] was 51%.

CC(C)c1nn(-c2nc3ccccc3s2)c(-c2ccc(F)cc2)c1/C=C/[C@@H]1C[C@@H](O)CC(=O)O1 gave an inhibition [1] of 30%.

O=C(O)C[C@H](O)C[C@H](O)/C=C/c1c(C(F)(F)F)nn(-c2ccccn2)c1-c1ccc(F)cc1 showed an inhibition [1] of 81%.

O=C1C[C@H](O)C[C@@H](/C=C/c2c(C(F)(F)F)nn(-c3ccccn3)c2-c2ccc(F)cc2)O1 gave an inhibition [1] of 60%.

CC(C)c1nn(-c2ccccn2)c(-c2ccc(F)cc2)c1/C=C/[C@@H]1C[C@@H](O)CC(=O)O1 (stereo in doubt; 10a) gave an inhibition [1] of 83%.

For CC(C)c1nn(-c2cnccn2)c(-c2ccc(F)cc2)c1/C=C/[C@@H]1C[C@@H](O)CC(=O)O1 (stereo in doubt; 10b), the inhibition [1] was 80%.

Compound CC(C)c1nn(-c2ccccn2)c(-c2ccc(F)cc2)c1/C=C/[C@@H]1C[C@@H](O)CC(=O)O1 (stereo in doubt; 20a) [listing 1 of 2 here] has a Change (Canis familiaris [5]) of -16%, a Change (Canis familiaris [6]) of -20% and a Change (Canis familiaris [7]) of -32%. It also gave a Change (Canis familiaris [8]) of -31%, a Change (Canis familiaris [9]) of -50% and a Change (Canis familiaris [10]) of -44%.

CC(C)c1nn(-c2ccccn2)c(-c2ccc(F)cc2)c1/C=C/[C@@H]1C[C@@H](O)CC(=O)O1 (stereo in doubt; 20a) [listing 2 of 2 here] showed an inhibition [1] of 93%.

CC(C)c1nn(-c2cnccn2)c(-c2ccc(F)cc2)c1/C=C/[C@@H]1C[C@@H](O)CC(=O)O1 (stereo in doubt; 20b) showed an inhibition [1] of 92%.

Work on CC[C@H](C)C(=O)O[C@H]1C[C@@H](C)C=C2C=C[C@H](C)[C@H](CC[C@@H]3C[C@@H](O)CC(=O)O3)[C@H]21 [LOVASTATIN] yielded a Change (Canis familiaris [5]) of -1%, a Change (Canis familiaris [6]) of -7% and a Change (Canis familiaris [7]) of -2%. For the same compound, the Change (Canis familiaris [8]) was -10%, the Change (Canis familiaris [9]) was -17% and the Change (Canis familiaris [10]) was -25%. For the same compound, the inhibition in vivo at 1 mg/kg (Rattus norvegicus [11]) was 64%.

CC[C@H](C)C(=O)O[C@H]1C[C@H](O)C=C2C=C[C@H](C)[C@H](CC[C@@H](O)C[C@@H](O)CC(=O)O)[C@H]21 [PRAVASTATIN] showed an inhibition in vivo at 1 mg/kg (Rattus norvegicus [12]) of 48% and an inhibition [1] of 48%.
